# Measurements published in ChEMBL document CHEMBL1124421, “A dihydropyridine carrier system for sustained delivery of 2',3'-dideoxynucleosides to the brain” (J Med Chem, 1989).
# How the values were obtained:
# [1] = species: Mus musculus; test: Distribution of compound in mice brain was measured after 2 hr; conditions: in vivo
# [2] = species: Mus musculus; test: Distribution of compound in mice liver was measured after 2 hr; assay type: ADME, organism-based; conditions: in vivo
# Method in brief: (§1)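 Female BDF/1 mice dosed by tail-vein injection at 25 mg/kg in 5% Tween 80 containing 5% ethanol; killed 1, 2, 3, 6 and 24 h later. Liver homogenized in 50% methanol and pyridinium salt quantified by C-18 reverse-phase HPLC (linear gradient 50–70% acetonitrile). Three mice per time point; values in µg/g wet tissue.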
# [3] = species: Mus musculus; test: Distribution of compound in mice brain was measured after 6 hr; conditions: in vivo
# [4] = species: Mus musculus; test: Distribution of compound in mice brain was measured after 24 hr r; conditions: in vivo
# [5] = species: Mus musculus; test: Distribution of compound in mice liver was measured after 1 hr; assay type: ADME, organism-based; conditions: in vivo; method in brief: as §1
# [6] = species: Mus musculus; test: Distribution of compound in mice brain was measured after 1 hr; conditions: in vivo
# [7] = species: Mus musculus; test: Distribution of compound in mice brain was measured after 3 hr; conditions: in vivo
# [8] = species: Mus musculus; test: Distribution of compound in mice liver was measured after 6 hr; assay type: ADME, organism-based; conditions: in vivo; method in brief: as §1
# [9] = species: Mus musculus; test: Distribution of compound in mice liver was measured after 24 hr; b=Undetected; assay type: ADME, organism-based; conditions: in vivo; method in brief: as §1
# [10] = species: Mus musculus; test: Distribution of compound in mice liver was measured after 3 hr; assay type: ADME, organism-based; conditions: in vivo; method in brief: as §1
# [11] = In vitro oxidation of compound to its pyridinium salt (3) in presence of hydrogen peroxide; assay type: ADME
# [12] = Half-life of compound in presence of mouse liver homogenate; assay type: ADME
# Method in brief: (§2)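 Dihydropyridine ester at 5 × 10^-5 M kept at 37 °C in a UV cuvette. Media were human plasma diluted 1:1 with 50 mM phosphate buffer pH 7.4, mouse liver homogenate (20 mg/mL) or mouse brain homogenate (40 mg/mL) in the same buffer. Loss of the 360 nm dihydronicotinate absorbance was followed. Rate constant came from the slope of log disappearance.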
# [13] = Half-life of compound in presence of mouse brain homogenate; assay type: ADME; method in brief: as §2
# [14] = Half-life of compound in presence of hydrogen peroxide; assay type: ADME
# [15] = species: Mus musculus; test: In vitro oxidation of compound to its pyridinium salt (3) in presence of mouse liver homogenate; assay type: ADME; method in brief: as §2
# [16] = Half-life of compound in presence of human plasma; assay type: ADME; method in brief: as §2
# [17] = species: Mus musculus; test: In vitro oxidation of compound to its pyridinium salt (3) in presence of mouse brain homogenate; assay type: ADME; method in brief: as §2
# [18] = species: Homo sapiens; test: In vitro oxidation of compound to its pyridinium salt (3) in presence of human plasma; assay type: ADME; method in brief: as §2
Concentration [1],Concentration [2],Concentration [3],Concentration [4],Concentration [5],Concentration [6],Concentration [7],Concentration [8],Concentration [9],Concentration [10],K [11],half-life [12],half-life [13],half-life [14],K [15],half-life [16],K [17],K [18],SMILES
4.9 ug (g of wet tissue)-1,2.5 ug (g of wet tissue)-1,5.1 ug (g of wet tissue)-1,3 ug (g of wet tissue)-1,3.3 ug (g of wet tissue)-1,4.7 ug (g of wet tissue)-1,5.3 ug (g of wet tissue)-1,1.3 ug (g of wet tissue)-1,Undetected,2 ug (g of wet tissue)-1,,,,,,,,,Cc1cn(C2C=CC(COC(=O)c3ccc[n+](C)c3)O2)c(=O)[nH]c1=O.[I-] (stereo not drawn)
,,,,,,,,,,0.00055 s⁻¹,2.08 h,2.17 h,0.35 h,0.000092 s⁻¹,5.42 h,0.0000885 s⁻¹,0.0000354 s⁻¹,Cc1cn(C2C=CC(COC(=O)C3=CN(C)C=CC3)O2)c(=O)[nH]c1=O (stereo not drawn)
2.5 ug (g of wet tissue)-1,,2.3 ug (g of wet tissue)-1,1.2 ug (g of wet tissue)-1,,2.7 ug (g of wet tissue)-1,2.6 ug (g of wet tissue)-1,,,,,,,,,,,,Cc1cn([C@H]2C=C[C@@H](CO)O2)c(=O)[nH]c1=O [STAVUDINE]

SMILES,Concentration [1],Concentration [2],Concentration [3],Concentration [4],Concentration [5],Concentration [6],Concentration [7],Concentration [8],Concentration [9],Concentration [10],K [11],half-life [12],half-life [13],half-life [14],K [15],half-life [16],K [17],K [18]
C[n+]1cccc(C(=O)[O-])c1 [TRIGONELLINE],2.1 ug (g of wet tissue)-1,,1.9 ug (g of wet tissue)-1,0.9 ug (g of wet tissue)-1,,2.2 ug (g of wet tissue)-1,2.4 ug (g of wet tissue)-1,,,,,,,,,,,
